# Reference: article PMC11310838 (RSC Advances, 2024)
# Read-outs that look alike come from different tables or passages of the source.
# What was measured:
# [1] = tested on: HDF cell line (Human Dermal Fibroblasts); test: Sulforhodamine B; format: cell-based; details: Homo sapiens, HDF, 48 h, read-out: Percentage of cell growth inhibition at [100 μM] HDF
# Method in brief: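 Normal human dermal fibroblasts came from the National Cancer Institute, Cairo. Final DMSO was ≤0.1% (v/v). Cells were exposed to the test compound at a single 100 μM dose for 48 h. Growth inhibition was measured by the sulforhodamine-B method, with absorbance read at 570 nm and expressed as percentage of cell viability.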
# EGFR kinase = EGFR kinase (Homo sapiens, UniProt P00533); test: EGFR kinase inhibitory assay; format: biochemical; details: for % of EGFR inhibition: concentration not given, average of three replicates
# HCT116 cell line = test: Sulforhodamine B; format: cell-based, human; details: for inhibition at 100 µM: read-out: Percentage of cell growth inhibition at [100 μM] HCT116
# Method in brief: (§1)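 Carcinoma lines came from the National Cancer Institute, Cairo, and were grown as monolayers in DMEM with 10% FBS and 1% penicillin–streptomycin. Final DMSO was ≤0.1% (v/v). Cells were treated for 48 h either at a single 100 μM dose (% growth inhibition) or at 0, 6.25, 12.5, 25 and 50 μM. SRB staining was read at 570 nm as % viability. IC50 came from dose–response curve fitting.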
# MCF7 cell line = test: Sulforhodamine B; format: cell-based, human; details: Homo sapiens, MCF7, 48 h; for IC50: read-out: IC50 (μM) ± SD MCF7; for inhibition at 100 µM: read-out: Percentage of cell growth inhibition at [100 μM] MCF7
# Method in brief: as §1
# HEPG2 cell line = test: Sulforhodamine B; format: cell-based, human; details: Homo sapiens, HepG2, 48 h; for IC50: read-out: IC50 (μM) ± SD HEPG2; for inhibition at 100 µM: read-out: Percentage of cell growth inhibition at [100 μM] HEPG2
# Method in brief: as §1
# [2] = tested on: cancer cell lines (HCT116, HEPG2, MCF7); test: SRB single-dose screen, summary over cancer cell lines; format: cell-based; details: Homo sapiens, 48 h, read-out: percentage of cell growth inhibition on the cancer cell lines
# Method in brief: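 Human carcinoma lines grown as monolayers in DMEM with 10% FBS and 1% penicillin–streptomycin. Each test compound was applied once at 100 μM for 48 h, with final DMSO at most 0.1% (v/v) in control and treated wells. Growth was measured by sulforhodamine-B staining, with OD read at 570 nm. Percentage growth inhibition was calculated from viability relative to the untreated control.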
# HCT-116 cells [3] = test: RT-PCR of apoptosis-related genes; format: cell-based, human; details: HCT-116, IC50 = 8.5 μM, 48 h, untreated control = 1
# Method in brief: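 HCT-116 cells were exposed to the test compound for 48 h, alongside untreated cells. Relative expression of apoptosis-related genes was measured by real-time PCR. Ct values were normalised to β-actin, and untreated control was set to fold change = 1. Data are the mean ± SD of 3 independent runs.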
# HCT-116 cells [4] = test: DNA content-flow cytometry cell cycle analysis; format: cell-based, human; details: HCT-116, treated at IC50 = 8.5 μM, 48 h; control 3.77%
# HCT-116 cells [5] = test: Annexin V/PI staining flow cytometry; format: cell-based, human; details: HCT-116, treated at IC50 = 8.5 μM, 48 h
# [6] = Homo sapiens, HCT-116, 48 h, read-out: IC50 (μM) ± SD HCT116, 48 h treatment, SRB
# Chain of EGFR kinase (P00533 25-1210): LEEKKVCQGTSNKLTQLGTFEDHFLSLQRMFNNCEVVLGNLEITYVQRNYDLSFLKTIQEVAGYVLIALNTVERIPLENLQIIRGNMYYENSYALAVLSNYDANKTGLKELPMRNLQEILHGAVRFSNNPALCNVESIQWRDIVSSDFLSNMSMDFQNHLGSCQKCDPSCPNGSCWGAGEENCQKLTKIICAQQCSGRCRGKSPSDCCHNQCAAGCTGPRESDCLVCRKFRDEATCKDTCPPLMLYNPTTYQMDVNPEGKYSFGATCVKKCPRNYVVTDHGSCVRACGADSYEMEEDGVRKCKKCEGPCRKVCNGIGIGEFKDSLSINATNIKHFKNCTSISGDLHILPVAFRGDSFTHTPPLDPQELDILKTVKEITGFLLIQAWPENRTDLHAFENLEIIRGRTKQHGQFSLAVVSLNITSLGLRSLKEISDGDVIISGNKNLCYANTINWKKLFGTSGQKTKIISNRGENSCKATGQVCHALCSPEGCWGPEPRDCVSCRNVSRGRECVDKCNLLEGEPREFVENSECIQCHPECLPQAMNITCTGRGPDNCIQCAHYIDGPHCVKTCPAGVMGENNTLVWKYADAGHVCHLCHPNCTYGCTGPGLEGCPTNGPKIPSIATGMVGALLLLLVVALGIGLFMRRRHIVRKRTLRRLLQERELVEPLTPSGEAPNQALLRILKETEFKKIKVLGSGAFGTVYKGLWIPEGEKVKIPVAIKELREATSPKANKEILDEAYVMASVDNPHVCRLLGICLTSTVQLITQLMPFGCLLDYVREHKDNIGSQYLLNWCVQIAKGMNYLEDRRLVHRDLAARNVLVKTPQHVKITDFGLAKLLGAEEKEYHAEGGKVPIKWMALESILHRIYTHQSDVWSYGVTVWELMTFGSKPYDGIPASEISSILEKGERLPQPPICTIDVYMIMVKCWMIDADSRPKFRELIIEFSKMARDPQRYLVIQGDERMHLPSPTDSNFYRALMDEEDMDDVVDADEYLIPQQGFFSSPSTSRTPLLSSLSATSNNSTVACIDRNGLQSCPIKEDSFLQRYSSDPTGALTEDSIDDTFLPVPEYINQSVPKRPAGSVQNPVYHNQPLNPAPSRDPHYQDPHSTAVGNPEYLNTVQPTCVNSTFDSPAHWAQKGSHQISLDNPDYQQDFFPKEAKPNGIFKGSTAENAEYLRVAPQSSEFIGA
IC50 (EGFR kinase) [µM],% of EGFR inhibition (EGFR kinase) [%],IC50 (HCT116 cell line; [6]) [µM],IC50 (MCF7 cell line) [µM],IC50 (HEPG2 cell line) [µM],Structure (SMILES),inhibition at 100 µM [1] [%],"inhibition at 100 µM (HCT116 cell line; Homo sapiens, HCT-116, 48 h) [%]",inhibition at 100 µM (MCF7 cell line) [%],inhibition at 100 µM (HEPG2 cell line) [%],inhibition at 100 µM [2] [%],other results
0.0035 ± 0.0001,89.7 ± 2.8,20.7 ± 1.5,48.5 ± 4.8,41.3 ± 3.9,"NC(=S)NN=Cc1ccccc1OCC(=O)N1CCN(C(=O)COc2ccccc2C=NNC(N)=S)CC1 [Compound 7b, 1,1′-(Piperazine-1,4-diyl)bis(2-(2-(2-carbamothioylhydrazono)methylphenoxy)ethanone)]",66.5 ± 11.5,90.1 ± 3.41,88.9 ± 5.46,89.1 ± 2.22,> 80,–
0.0121 ± 4e-05,83.7 ± 1.4,9.98 ± 2,13.7 ± 2.3,23.8 ± 4,"Cc1nc(NN=Cc2ccc(OCC(=O)N3CCN(C(=O)COc4ccc(C=NNc5nc(C)c(N=Nc6ccccc6)s5)cc4)CC3)cc2)sc1N=Nc1ccccc1 [Compound 9a, 1,1′-(Piperazine-1,4-diyl)bis(2-(4-(((4-methyl-5-(phenylazo)thiazol-2-yl)hydrazono)methyl)-phenoxy)ethanone)]",18.2 ± 11.5,81 ± 3.91,85.9 ± 5.94,74.7 ± 4.49,> 80,–
0.0546 ± 0.0009,74.8 ± 1.6,11.5 ± 2.5,24.7 ± 3.6,26.5 ± 2.7,"Cc1ccc(N=Nc2sc(NN=Cc3ccc(OCC(=O)N4CCN(C(=O)COc5ccc(C=NNc6nc(C)c(N=Nc7ccc(C)cc7)s6)cc5)CC4)cc3)nc2C)cc1 [Compound 9b, 1,1′-(Piperazine-1,4-diyl)bis(2-(4-(((4-methyl-5-(4-tolylazo)thiazol-2-yl)hydrazono)methyl)-phenoxy)ethanone)]",27.6 ± 25.1,85.2 ± 2.11,89.5 ± 2.34,56.5 ± 4.93,> 80,–

Structure (SMILES),IC50 (EGFR kinase) [µM],% of EGFR inhibition (EGFR kinase) [%],IC50 (HCT116 cell line; [6]) [µM],IC50 (MCF7 cell line) [µM],IC50 (HEPG2 cell line) [µM],inhibition at 100 µM [1] [%],"inhibition at 100 µM (HCT116 cell line; Homo sapiens, HCT-116, 48 h) [%]",inhibition at 100 µM (MCF7 cell line) [%],inhibition at 100 µM (HEPG2 cell line) [%],inhibition at 100 µM [2] [%],other results
"Cc1nc(NN=Cc2ccccc2OCC(=O)N2CCN(C(=O)COc3ccccc3C=NNc3nc(C)c(N=Nc4ccc(Br)cc4)s3)CC2)sc1N=Nc1ccc(Br)cc1 [Compound 9i, 1,1′-(Piperazine-1,4-diyl)bis(2-(2-(((4-methyl-5-(4-bromophenylazo)thiazol-2-yl)hydrazono)-methyl)phenoxy)ethanone)]",0.0012 ± 5e-05,97.5 ± 2.1,8.5,13 ± 2.8,22 ± 2.9,71.6 ± 17.3,89.6 ± 5.3,89.9 ± 2.3,91 ± 3.56,> 80,"Bcl-2 expression fold change (HCT-116 cells [3]; downregulated): 0.76 fold change; P53 fold change (HCT-116 cells [3]; upregulated): 10.87 fold change; caspase-3 level fold change (HCT-116 cells [3]; upregulated): 9.87 fold change; caspase-8 level fold change (HCT-116 cells [3]; upregulated): 7.6 fold change; caspase-9 level fold change (HCT-116 cells [3]; upregulated): 11.6 fold change; IC50 (HCT116 cell line; read-out: IC50 (μM) ± SD HCT116, 48 h treatment, SRB): 8.51 ± 2.5 µM; cell population at the P2 phase (HCT-116 cells [4]): 51.89%; induction of apoptotic cell death vs untreated control (HCT-116 cells [5]): 4.16 fold; induction of necrosis cell death vs untreated control (HCT-116 cells [5]): 4.79 fold; early apoptosis (HCT-116 cells [5]; control 1.69%): 0.54%; late apoptosis (HCT-116 cells [5]; control 2.36%): 16.31%; total apoptosis (HCT-116 cells [5]; control 4.05%): 16.85%"
